Assay results: ChEMBL document CHEMBL1122270, “N-(4-substituted-thiazolyl)oxamic acid derivatives, a new series of potent, orally active antiallergy agents” (1983)

These molecules were tested on Rattus norvegicus (assay: Antiallergic activity by rat passive cutaneous anaphylaxis (PCA) assay when administered per orally). Conditions: po.
Format: functional
Procedure, shortened: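 Rats were passively sensitized intradermally with diluted reaginic anti-ovalbumin serum 24 h before challenge. Compound was suspended in 1% acacia and dosed by oral feeding needle at 1 mL/kg. After 20-30 min, rats were challenged with 0.02 mg ovalbumin in 0.5 mL 2% Evans Blue. Blued areas were measured 30 min after challenge. Six rats per dose; ED50 is 50% area reduction from control, with 95% confidence limits.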

Row | Compound | ED50 [mg/kg]
1 | CCOC(=O)C(=O)Nc1nc(-c2ccc([N+](=O)[O-])cc2)cs1 | > 100
2 | CCOC(=O)C(=O)Nc1ncc(-c2ccccc2)s1 | ~10
3 | CCOC(=O)C(=O)Nc1nc(-c2ccc(Oc3ccccc3)cc2)cs1 | > 30
4 | CCOC(=O)C(=O)Nc1nc(C)c(C)s1 | > 10
5 | CCOC(=O)c1ccc(-c2csc(NC(=O)C(=O)OC)n2)cc1 | > 10
6 | CCOC(=O)C(=O)Nc1ccc(-c2csc(NC(=O)C(=O)OCC)n2)cc1 | > 30
7 | NCCO.NCCO.O=C(O)C(=O)Nc1ccc(-c2csc(NC(=O)C(=O)O)n2)cc1 | > 10
8 | CCOC(=O)C(=O)Nc1nc(-c2cccnc2)cs1 | ~10
9 | CCOC(=O)C(=O)Nc1nc(-c2c(C)cc(C)cc2O)cs1 | ~10
10 | NC(=O)C(=O)Nc1nc(-c2ccc3c(c2)OCCO3)cs1 | > 30
11 | NC(=O)C(=O)Nc1nc(-c2ccc3c(c2)CCCC3)cs1 | > 10
12 | CCOC(=O)C(=O)Nc1nc(-c2ccc(F)cc2)cs1 | > 10
13 | CCOC(=O)C(=O)Nc1nc(-c2ccc3c(c2)N(C(C)=O)c2ccccc2S3)cs1 | > 10
14 | CCOC(=O)C(=O)Nc1nc(-c2ccc3c(c2)CCCC3)cs1 | > 10
15 | CCOC(=O)C(=O)Nc1nc(-c2ccc3c(c2)Sc2ccccc2S3)cs1 | > 10
16 | O=C(O)C(=O)Nc1nc(-c2ccc(-c3ccccc3)cc2O)cs1 | > 30
17 | CCOC(=O)C(=O)Nc1nc(-c2ccc(-c3ccccc3)cc2O)cs1 | > 10
18 | CCOC(=O)C(=O)Nc1nc(-c2ccc(OC)cc2OC)cs1 | > 30
19 | CCOC(=O)C(=O)Nc1nc(-c2cc(OC)c(O)c(OC)c2)cs1 | ~10
20 | NCCO.O=C(O)C(=O)Nc1nc(-c2ccncc2)cs1 | > 3
21 | CCOC(=O)C(=O)Nc1nc(-c2ccc(OC)c(OC)c2)cs1 | ~3

Row | Compound | ED50 [mg/kg]
22 | CC(=O)Nc1ccc(-c2csc(NC(=O)C(N)=O)n2)cc1 | > 10
23 | NCCO.O=C(O)C(=O)Nc1nc(-c2cccnc2)cs1 | > 10
24 | Cc1cc(-c2csc(NC(=O)C(=O)O)n2)ccc1O.NCCO | ~1
25 | CCOC(=O)C(=O)Nc1nc(-c2ccc(OC)cc2O)cs1 | ~1
26 | CCOC(=O)C(=O)Nc1nc(-c2cc(OC)ccc2OC)cs1 | > 10
27 | CCOC(=O)C(=O)Nc1nc(-c2cc(OC)cc(OC)c2)cs1 | ~10
28 | CC(=O)N1c2ccccc2Sc2ccc(-c3csc(NC(=O)C(=O)O)n3)cc21.NCCO | ~10
29 | CCCCOC(=O)C(=O)Nc1nc(-c2ccc(C(=O)OCC)cc2)cs1 | > 10
30 | CCOC(=O)C(=O)Nc1nc(-c2ccc(O)c(O)c2)cs1 | 1.4
31 | CCOC(=O)C(=O)Nc1nc(-c2ccc3c(c2)OCC(CN2CCCCC2)O3)cs1 (stereo unspecified) | > 10
32 | CCOC(=O)C(=O)Nc1nc(-c2ccc3c(c2)OCCO3)cs1 | > 10
33 | CCOC(=O)C(=O)Nc1nc(-c2ccc3oc(C)c(C)c(=O)c3c2)cs1 | > 3
34 | CCOC(=O)C(=O)Nc1nc(-c2ccc(C(=O)OCC)cc2)cs1 | > 10
35 | NCCO.O=C(O)C(=O)Nc1nc(-c2ccc(Sc3ccccc3)cc2)cs1 | > 30
36 | CCOC(=O)C(=O)Nc1nc(-c2cccc(O)c2)cs1 | > 10
37 | CCOC(=O)C(=O)Nc1nc(-c2ccccc2C(=O)OC)cs1 | > 10
38 | NC(=O)C(=O)Nc1ccc(-c2csc(NC(=O)C(N)=O)n2)cc1 | ~1
39 | CCOC(=O)C(=O)Nc1nc(-c2ccc(NC(=O)C(F)(F)F)cc2)cs1 | ~1
40 | NCCO.O=C(O)C(=O)Nc1nc(-c2ccc(Oc3ccccc3)cc2)cs1 | > 10
41 | CCOC(=O)C(=O)Nc1nc(-c2ccc(OC)cc2)cs1 [TIOXAMAST] | ~10
